Measurements from ChEMBL document CHEMBL4219175, “Synthesis and biological evaluation of aminothiazoles against Histoplasma capsulatum and Cryptococcus neoformans” (Bioorg Med Chem, 2018).
In brackets after ≈: the same amount, converted by molar mass.

What was measured:
[1] = test system: Histoplasma capsulatum; test: Antifungal activity against Histoplasma capsulatum G217B ATCC 26032 at pH 7 measured over 5 days; assay type: functional, organism-based; conditions: G217B ATCC 26032, 120 h
Procedure, shortened: (§1)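 Yeasts pre-grown in HMM (37 °C, 5% CO2) to exponential phase, counted by hemacytometer, diluted into RPMI buffered with 25 mM HEPES (pH 7.0) or 25 mM MOPS (pH 5.0) at 5 x 10^5 per well; two-fold dilutions 40 to 0.078 µM, 37 °C, agitated twice daily. A595 read over 5 days, normalized to DMSO controls; 4-day data fitted by 4-parameter regression for IC50; MIC = ≤10% growth.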

[2] = test system: Cryptococcus neoformans; test: Antifungal activity against wild type fluconazole-sensitive Cryptococcus neoformans serotype A H99 at pH 7 measured over 4 days; assay type: functional, organism-based; conditions: var grubii H99 , 96 h
Procedure, shortened: (§2)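 YPD-grown exponential-phase yeasts, hemacytometer-counted, diluted into RPMI buffered to pH 7.0 with 25 mM HEPES (or pH 5.0 with […] for pH comparison) at 2 x 10^3 per well; two-fold series 40 to 0.078 µM, 37 °C, agitated twice daily. A595 followed over 4 days versus DMSO controls; day-3 turbidity fitted by 4-parameter regression for IC50; MIC = growth ≤10% of untreated.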

[3] = test system: P388D1; test: Cytotoxicity against mouse P388D1 cells assessed as reduction in cell viability after 72 hrs by resazurin-based fluorescence assay; conditions: P388D1, 72 h
Procedure, shortened: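 P388D1 cells in Ham's F-12 + 10% FBS + 2 mM L-glutamine seeded at 5 x 10^3 per well, adhered overnight, exposed to compounds 80 to 0.3 µM for 72 h. Viability read as resorufin fluorescence (530/590 nm) after 0.1 mM resazurin, pre-saturation time points, versus untreated cells; three biological replicates; IC50 by non-linear regression.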

[4] = Therapeutic index, ratio of IC50 for mouse P388D1 cells to IC50 for Histoplasma capsulatum G217B ATCC 26032; assay type: toxicity; conditions: read-out: Ratio IC50
Procedure, shortened: (§3)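 Ratio of P388D1 IC50 (72 h resazurin viability, 80 to 0.3 µM) to yeast IC50 from RPMI/HEPES pH 7.0 broth dilution with A595 turbidity and 4-parameter regression.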

[5] = Aqueous solubility of the compound at pH 5; assay type: physicochemical; conditions: aqueous medium
[6] = Aqueous solubility of the compound at pH 7; assay type: physicochemical; conditions: aqueous medium
[7] = Ratio of aqueous solubility at pH 5 to aqueous solubility at pH 7; assay type: physicochemical; conditions: buffer
[8] = test system: Histoplasma capsulatum; test: Antifungal activity against Histoplasma capsulatum G217B ATCC 26032 at pH 5 measured over 5 days; assay type: functional, organism-based; conditions: G217B ATCC 26032, 120 h; procedure, shortened: as §1
[9] = test system: Cryptococcus neoformans; test: Antifungal activity against wild type fluconazole-sensitive Cryptococcus neoformans serotype A H99 at pH 5 measured over 4 days; assay type: functional, organism-based; conditions: var grubii H99 , 96 h; procedure, shortened: as §2
[10] = Therapeutic index, ratio of IC50 for mouse P388D1 cells to IC50 for wild type Cryptococcus neoformans serotype A H99; assay type: toxicity; conditions: read-out: Ratio IC50; procedure, shortened: as §3
[11] = test system: Cryptococcus neoformans; test: Antifungal activity against wild-type fluconazole-sensitive Cryptococcus neoformans serotype D B3501 measured over 4 days; assay type: functional, organism-based; conditions: B3501, 96 h; procedure, shortened: as §2
[12] = test system: Cryptococcus neoformans; test: Antifungal activity against fluconazole-resistant Cryptococcus neoformans serotype A TES9 harboring erg11 mutant measured over 4 days; assay type: functional, organism-based; conditions: TES9, 96 h; procedure, shortened: as §2
[13] = test system: Cryptococcus neoformans; test: Antifungal activity against fluconazole-resistant Cryptococcus neoformans serotype A MRL862 harboring erg11 mutant measured over 4 days; assay type: functional, organism-based; conditions: MRL862, 96 h; procedure, shortened: as §2
[14] = test system: Histoplasma capsulatum; test: Antifungal activity against RFP expressing Histoplasma capsulatum infected in LacZ-expressing mouse P388D1 cells incubated for 6 days measured daily by fluorescence assay; assay type: functional, organism-based; conditions: for MIC: 144 h; for IC50: P388D1, 144 h
Procedure, shortened: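 LacZ-expressing P388D1 macrophages (3x10^4 per well, adhered 3 h) infected with RFP Histoplasma yeasts at MOI 1:2 for 3 h, medium replaced with F-12 + 10% serum, overnight at 37 °C, then compound gradient added for 6 days. RFP fluorescence (530/590 nm) read daily; day-4 values relative to untreated infected cells fitted by non-linear regression; triplicate.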

Compound	IC50 [1] [nM]	MIC90 [1] [µM]	IC50 [2] [nM]	MIC90 [2] [µM]	IC50 [3] [nM]	selectivity ratio [4]	further results
O=C(CCC1CCCCC1)Nc1ncc(Cc2cccc3sccc23)s1	200	0.31 (≈ 0.119 µg/mL)	> 20000	> 40	> 40000	> 200	
O=C(CCC1CCCCC1)Nc1ncc(Cc2cccc3nsnc23)s1	> 20000	> 40	> 20000	> 40			
O=C(CCC1CCCCC1)Nc1ncc(Cc2ccccn2)s1	8090	20 (≈ 6.59 µg/mL)	> 20000		> 40000	> 5	solubility [5]: 60 µg/mL (≈ 182 µM); solubility [6]: 40 µg/mL (≈ 121 µM); Ratio [7]: 1.5; IC50 [8]: > 20000 nM; MIC90 [8]: > 40 µM; IC50 [9]: > 20000 nM; MIC90 [9]: > 40 µM
O=C(CCC1CCCCC1)Nc1ncc(Cc2cccc3c2CCC3)s1	380	0.63 (≈ 0.232 µg/mL)	> 20000	> 40	> 40000	> 105	
O=C(Nc1ncc(Cc2cccc3ccsc23)s1)C1CCCCC1	200	0.31 (≈ 0.111 µg/mL)	340	0.63 (≈ 0.225 µg/mL)	> 40000	> 200	selectivity ratio [10]: > 118; IC50 [11]: 270 nM; MIC90 [11]: 0.63 µM (≈ 0.225 µg/mL); IC50 [12]: 230 nM; MIC90 [12]: 0.63 µM (≈ 0.225 µg/mL); IC50 [13]: 200 nM; MIC90 [13]: 0.63 µM (≈ 0.225 µg/mL); MIC [14]: 2.5 µM (≈ 0.891 µg/mL); IC50 [14]: 1380 nM
O=C(Nc1ncc(Cc2ccncc2)s1)C1CCCCC1	> 20000		> 20000				solubility [5]: 1190 µg/mL (≈ 3950 µM); solubility [6]: 350 µg/mL (≈ 1160 µM); Ratio [7]: 3.4; IC50 [8]: > 20000 nM; MIC90 [8]: > 40 µM; IC50 [9]: > 20000 nM; MIC90 [9]: > 40 µM
CCc1cnc(NC(=O)CCC2CCCCC2)s1	> 20000	> 40	> 20000	> 40			
CCc1cnc(NC(=O)C2CCCCC2)s1	> 20000	> 40	> 20000	> 40			
O=C(CCC1CCCCC1)Nc1ncc(Cc2ccnc3ccccc23)s1	> 20000	> 40	> 20000				solubility [5]: 5 µg/mL (≈ 13.2 µM); solubility [6]: 3 µg/mL (≈ 7.9 µM); Ratio [7]: 1.7; IC50 [8]: 15700 nM; MIC90 [8]: 40 µM (≈ 15.2 µg/mL); IC50 [9]: > 20000 nM; MIC90 [9]: > 40 µM
O=C(Nc1ncc(CC2CCCC2)s1)C1CCCCC1	760	1.25 (≈ 0.366 µg/mL)	> 20000	> 40	> 40000	> 53	
O=C(CCC1CCCCC1)Nc1ncc(Cc2cccc3ccoc23)s1	400	0.63 (≈ 0.232 µg/mL)	> 20000	> 40	17800	44	
O=C(Nc1ncc(Cc2cc3sccc3s2)s1)C1CCCCC1	> 20000	> 40	> 20000	> 40			
O=C(c1cnc(NC(=O)C2CCCCC2)s1)c1cccc2ccccc12	190	0.31 (≈ 0.113 µg/mL)	890	2.5 (≈ 0.911 µg/mL)	> 40000	> 211	selectivity ratio [10]: > 45; IC50 [11]: 380 nM; MIC90 [11]: 1.25 µM (≈ 0.456 µg/mL); IC50 [12]: 470 nM; MIC90 [12]: 1.25 µM (≈ 0.456 µg/mL); IC50 [13]: 410 nM; MIC90 [13]: 1.25 µM (≈ 0.456 µg/mL); MIC [14]: 1.25 µM (≈ 0.456 µg/mL); IC50 [14]: 710 nM
O=C(Nc1ncc(Cc2cccc3c2CCC3)s1)C1CCCCC1	250	0.63 (≈ 0.215 µg/mL)	410	1.25 (≈ 0.426 µg/mL)	> 40000	> 160	selectivity ratio [10]: > 98; IC50 [11]: 420 nM; MIC90 [11]: 1.25 µM (≈ 0.426 µg/mL); IC50 [12]: 450 nM; MIC90 [12]: 1.25 µM (≈ 0.426 µg/mL); IC50 [13]: 370 nM; MIC90 [13]: 1.25 µM (≈ 0.426 µg/mL)
OC(Cn1cncn1)(Cn1cncn1)c1ccc(F)cc1F [FLUCONAZOLE]			950	4.08 (≈ 1.25 µg/mL)			IC50 [11]: 130 nM; MIC90 [11]: 2.04 µM (≈ 0.625 µg/mL); IC50 [12]: 27400 nM; MIC90 [12]: 65.4 µM (≈ 20 µg/mL); IC50 [13]: 14600 nM; MIC90 [13]: 32.7 µM (≈ 10 µg/mL)
